Source: ChEMBL document CHEMBL1147268, “New triterpene glycosides from the stems of Anomospermum grandifolium” (2003)
Values after ≈ are worked out from the molar mass of the structure shown. Active and inactive are the calls of the source. No cut-off for these calls is given here.

Experiments:
Enterococcus faecalis [1] = assay: Antibacterial activity against Enterococcus faecalis ATCC 29212 at 120 ug/mL after 18 hrs by broth microdilution method; assay type: functional, organism-based
Summary of the method: (§1)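 Broth microdilution in Mueller Hinton broth in 96-well plates, run in duplicate following NCCLS guidance. Pure compounds were tested at dilution intervals up to a top concentration of 120 or 250 µg/mL. Plates were incubated 18 h at 37 °C and read from below with a reflective viewer. DMSO served as blank control and ampicillin as positive control.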

Staphylococcus aureus [2] = assay: Antibacterial activity against Staphylococcus aureus ATCC 25923 at 120 ug/mL after 18 hrs by broth microdilution method; assay type: functional, organism-based; summary of the method: as §1
Escherichia coli [3] = assay: Antibacterial activity against Escherichia coli ATCC 25922 at 120 ug/mL after 18 hrs by broth microdilution method; assay type: functional, organism-based; summary of the method: as §1
Pseudomonas aeruginosa [4] = assay: Antibacterial activity against Pseudomonas aeruginosa ATCC 27853 at 120 ug/mL after 18 hrs by broth microdilution method; assay type: functional, organism-based; summary of the method: as §1
Candida albicans = assay: Antifungal activity against Candida albicans ATCC 3153 after 18 hrs by broth microdilution method; assay type: functional; conditions: ATCC 3153, 18 h
Summary of the method: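 Candida albicans ATCC 3153 was tested by broth microdilution in Sabouraud broth in 96-well plates, in duplicate, per NCCLS. Pure compounds were tested at varied dilution intervals. Plates were incubated 18 h at 37 °C and read from below with a reflective viewer. MIC was taken from the growth end point. DMSO served as blank control and ketoconazole as positive control.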

Staphylococcus aureus [5] = assay: Antibacterial activity against Staphylococcus aureus ATCC 25923 at 250 ug/mL after 18 hrs by broth microdilution method; assay type: functional, organism-based; summary of the method: as §1
Escherichia coli [6] = assay: Antibacterial activity against Escherichia coli ATCC 25922 at 250 ug/mL after 18 hrs by broth microdilution method; assay type: functional, organism-based; summary of the method: as §1
Pseudomonas aeruginosa [7] = assay: Antibacterial activity against Pseudomonas aeruginosa ATCC 27853 at 250 ug/mL after 18 hrs by broth microdilution method; assay type: functional, organism-based; summary of the method: as §1
Enterococcus faecalis [8] = assay: Antibacterial activity against Enterococcus faecalis ATCC 29212 at 250 ug/mL after 18 hrs by broth microdilution method; assay type: functional, organism-based; summary of the method: as §1

Structure (SMILES) | Activity (Enterococcus faecalis [1]) | Activity (Staphylococcus aureus [2]) | Activity (Escherichia coli [3]) | Activity (Pseudomonas aeruginosa [4]) | MIC (Candida albicans) [µg/mL] | Activity (Staphylococcus aureus [5]) | Activity (Escherichia coli [6]) | Activity (Pseudomonas aeruginosa [7]) | Activity (Enterococcus faecalis [8])
CC(C)=C[C@H]1C[C@](C)(O)[C@@H]2[C@H]3CC[C@@H]4[C@@]5(C)CC[C@H](O[C@@H]6OC[C@H](O)[C@H](O[C@@H]7O[C@H](CO)[C@@H](O)[C@H](O)[C@H]7O)[C@H]6O[C@@H]6O[C@@H](CO)[C@H](O)[C@H]6O)C(C)(C)[C@@H]5CC[C@@]4(C)[C@@]34CO[C@@]2(C4)O1 | inactive | inactive | inactive | inactive | – | – | – | – | –
CC(=O)N1CCN(c2ccc(OCC3COC(Cn4ccnc4)(c4ccc(Cl)cc4Cl)O3)cc2)CC1 (stereo not given) [KETOCONAZOLE] | – | – | – | – | 0.1 (≈ 0.188 µM) | – | – | – | –
CC(C)=C[C@H]1C[C@](C)(O)[C@@H]2[C@H]3CC[C@@H]4[C@@]5(C)CC[C@H](O[C@@H]6OC[C@H](O)[C@H](O[C@@H]7O[C@H](CO[C@@H]8O[C@H](CO)[C@@H](O)[C@H](O)[C@H]8O)[C@@H](O)[C@H](O)[C@H]7O)[C@H]6O[C@@H]6O[C@@H](CO)[C@H](O)[C@H]6O)C(C)(C)[C@@H]5CC[C@@]4(C)[C@@]34CO[C@@]2(C4)O1 | – | – | – | – | 250 (≈ 236 µM) | inactive | inactive | inactive | inactive
